Columns and labels:
[1] = tested on: Balb/MK; experiment: Tested for antiproliferative activity using mouse epidermal keratinocytes cell line (BALB/MK); assay type: functional, cell-based
How it was run: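 BALB/MK mouse epidermal keratinocytes, which depend on EGF to proliferate. Compounds were kept as 10 mM DMSO stocks and freshly diluted. They were added 24 h after plating, at a final DMSO concentration of 0.5%. Growth was read by methylene blue staining after 3–5 days, and IC50 was determined.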

[2] = target: Epidermal growth factor receptor (Homo sapiens, UniProt P00533); experiment: In vitro inhibition of the Epidermal growth factor receptor activity in A431 membranes
[3] = In vitro inhibition of the Protein kinase C tyrosine kinase activity in A431 membranes; assay type: cell membranes
[4] = target: Proto-oncogene tyrosine-protein kinase Src (Homo sapiens, UniProt P12931); experiment: In vitro inhibition of the c-src tyrosine kinase activity in A431 membranes using angiotensin II as phosphate acceptor as substrate; assay type: cell membranes
[5] = tested on: A431 (Homo sapiens); experiment: Inhibition of EGF-dependent tyrosine phosphorylation in A431 cells.
[6] = target: v-abl tyrosine kinase (Abelson murine leukemia virus) (UniProt P00521); experiment: In vitro inhibition of the v-abl tyrosine kinase activity using purified v-abl kinase
[7] = tested on: Mus musculus; experiment: Inhibition of EGF-dependent tyrosine phosphorylation in xenografts of the BT-20 tumor in nude mice.; assay type: functional, organism-based

Epidermal growth factor receptor, sequence (P00533 whole entry): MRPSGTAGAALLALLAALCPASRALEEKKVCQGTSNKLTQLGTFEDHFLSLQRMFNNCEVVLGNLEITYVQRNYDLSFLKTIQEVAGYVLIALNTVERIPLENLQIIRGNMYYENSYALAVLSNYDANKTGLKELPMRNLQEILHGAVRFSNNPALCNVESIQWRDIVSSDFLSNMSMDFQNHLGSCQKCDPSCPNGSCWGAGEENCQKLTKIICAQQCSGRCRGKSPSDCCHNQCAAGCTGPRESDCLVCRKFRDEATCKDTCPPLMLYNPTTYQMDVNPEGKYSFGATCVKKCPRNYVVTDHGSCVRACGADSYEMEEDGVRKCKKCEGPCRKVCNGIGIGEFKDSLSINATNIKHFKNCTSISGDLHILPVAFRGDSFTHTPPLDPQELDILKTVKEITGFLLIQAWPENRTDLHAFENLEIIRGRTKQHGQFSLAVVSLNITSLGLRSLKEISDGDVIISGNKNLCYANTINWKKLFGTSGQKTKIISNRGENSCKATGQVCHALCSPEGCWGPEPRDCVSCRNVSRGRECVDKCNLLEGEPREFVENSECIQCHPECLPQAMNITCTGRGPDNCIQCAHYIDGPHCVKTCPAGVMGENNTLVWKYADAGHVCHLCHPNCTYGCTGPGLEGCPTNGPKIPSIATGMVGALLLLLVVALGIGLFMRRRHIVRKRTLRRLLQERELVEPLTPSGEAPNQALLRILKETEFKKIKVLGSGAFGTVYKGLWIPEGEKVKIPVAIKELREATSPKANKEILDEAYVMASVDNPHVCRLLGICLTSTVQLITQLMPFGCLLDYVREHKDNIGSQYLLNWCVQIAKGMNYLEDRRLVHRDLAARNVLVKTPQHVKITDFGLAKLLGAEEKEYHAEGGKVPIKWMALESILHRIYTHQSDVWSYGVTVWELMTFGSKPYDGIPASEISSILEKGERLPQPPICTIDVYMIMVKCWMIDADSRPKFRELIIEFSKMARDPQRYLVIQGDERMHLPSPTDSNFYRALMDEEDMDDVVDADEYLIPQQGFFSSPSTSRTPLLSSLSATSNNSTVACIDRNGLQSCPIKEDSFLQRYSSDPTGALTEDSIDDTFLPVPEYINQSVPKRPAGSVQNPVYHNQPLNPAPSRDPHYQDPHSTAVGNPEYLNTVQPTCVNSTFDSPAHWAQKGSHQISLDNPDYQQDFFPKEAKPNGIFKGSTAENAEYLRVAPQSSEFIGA
Proto-oncogene tyrosine-protein kinase Src, sequence (P12931 2-536 limits assumed): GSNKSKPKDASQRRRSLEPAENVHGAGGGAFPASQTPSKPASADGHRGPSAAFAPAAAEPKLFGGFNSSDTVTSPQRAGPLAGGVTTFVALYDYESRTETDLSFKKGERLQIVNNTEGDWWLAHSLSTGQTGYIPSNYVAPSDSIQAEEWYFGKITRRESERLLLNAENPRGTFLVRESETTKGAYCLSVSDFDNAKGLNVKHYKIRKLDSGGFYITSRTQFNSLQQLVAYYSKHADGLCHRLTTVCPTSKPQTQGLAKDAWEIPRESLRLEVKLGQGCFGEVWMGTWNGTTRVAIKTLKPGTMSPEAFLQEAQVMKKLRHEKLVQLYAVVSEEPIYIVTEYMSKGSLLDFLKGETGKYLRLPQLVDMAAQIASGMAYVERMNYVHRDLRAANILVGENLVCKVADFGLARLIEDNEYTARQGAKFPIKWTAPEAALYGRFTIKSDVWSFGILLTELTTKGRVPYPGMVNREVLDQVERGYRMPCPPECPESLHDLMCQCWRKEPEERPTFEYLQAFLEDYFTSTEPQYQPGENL
v-abl tyrosine kinase (Abelson murine leukemia virus), sequence (P00521 whole entry, looked up): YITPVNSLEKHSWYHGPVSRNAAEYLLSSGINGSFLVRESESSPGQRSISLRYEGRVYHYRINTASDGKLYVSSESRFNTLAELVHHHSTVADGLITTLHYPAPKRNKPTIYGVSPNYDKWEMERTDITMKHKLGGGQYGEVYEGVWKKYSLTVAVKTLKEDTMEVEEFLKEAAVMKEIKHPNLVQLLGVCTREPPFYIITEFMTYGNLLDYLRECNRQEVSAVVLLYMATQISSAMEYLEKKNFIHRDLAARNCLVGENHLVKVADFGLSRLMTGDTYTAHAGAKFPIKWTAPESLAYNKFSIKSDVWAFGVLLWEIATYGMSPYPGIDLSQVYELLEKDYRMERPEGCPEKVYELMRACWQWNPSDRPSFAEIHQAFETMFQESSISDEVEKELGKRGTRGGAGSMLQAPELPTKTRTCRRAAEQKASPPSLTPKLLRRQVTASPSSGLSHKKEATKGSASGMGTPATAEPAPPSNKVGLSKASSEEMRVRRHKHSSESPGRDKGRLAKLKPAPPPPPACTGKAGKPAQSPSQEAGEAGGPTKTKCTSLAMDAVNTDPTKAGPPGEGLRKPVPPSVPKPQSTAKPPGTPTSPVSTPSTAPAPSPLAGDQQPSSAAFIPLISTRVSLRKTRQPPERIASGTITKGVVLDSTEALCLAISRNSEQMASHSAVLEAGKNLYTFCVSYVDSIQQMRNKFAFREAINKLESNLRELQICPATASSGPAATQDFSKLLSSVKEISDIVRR

O=C(CCN1CCCCC1)c1ccc(OCc2ccccc2)cc1
IC50 [1]: 25.6 µM
IC50 [2]: 1.8 µM
IC50 [3]: > 500 µM
IC50 [4]: > 100 µM
IC50 [5]: 100 µM
IC50 [6]: > 100 µM

CN(C)CCC(=O)c1ccc(OCc2ccccc2)c(O)c1
IC50 [1]: 9.3 µM
IC50 [2]: 0.36 µM
IC50 [3]: 500 µM
IC50 [4]: > 50 µM
IC50 [5]: 50 µM
IC50 [6]: > 100 µM

C=C(CN(C)C)C(=O)c1ccc(OS(=O)(=O)c2ccc(C(=O)N(C)C)cc2)cc1
IC50 [1]: 2.8 µM
IC50 [2]: 0.7 µM
IC50 [3]: 180 µM
IC50 [4]: > 50 µM
IC50 [6]: 70 µM

COC(=O)c1ccccc1SCC(CN(C)C)C(=O)c1ccc(OCc2ccccc2)cc1 (configuration not stated)
IC50 [1]: 1.24 µM
IC50 [2]: 8.8 µM
IC50 [3]: > 500 µM
IC50 [4]: > 100 µM
IC50 [5]: 25 µM
IC50 [6]: > 100 µM

CN(C)CC(CSCCN)C(=O)c1ccc(OCc2ccccc2)cc1 (configuration not stated)
IC50 [1]: 4.1 µM
IC50 [2]: 8.8 µM
IC50 [3]: > 100 µM
IC50 [4]: > 100 µM
IC50 [5]: 25 µM
IC50 [6]: > 50 µM

Cc1ccc(SCC(CN(C)C)C(=O)c2ccc(OCc3ccccc3)cc2)cc1C (configuration not stated)
IC50 [1]: 1.21 µM
IC50 [2]: 2.1 µM
IC50 [3]: > 500 µM
IC50 [4]: > 100 µM
IC50 [5]: 100 µM
IC50 [6]: > 100 µM

O=c1c(-c2ccc(O)cc2)coc2cc(O)cc(O)c12 [GENISTEIN]
IC50 [3]: 15 µM
IC50 [4]: 75 µM
IC50 [6]: 10 µM

C=C(CN(C)C)C(=O)c1ccccc1
IC50 [1]: 9.3 µM
IC50 [2]: 5.6 µM
IC50 [3]: 500 µM
IC50 [4]: > 100 µM
IC50 [7]: > 100 µM
IC50 [6]: > 100 µM

CC(CN(C)C)C(=O)c1ccc(OS(=O)(=O)c2ccc(C(=O)O)cc2)cc1 (configuration not stated)
IC50 [1]: > 50 µM
IC50 [2]: 100 µM
IC50 [5]: 100 µM

CN(C)CC(CSc1ccccc1)C(=O)c1ccc(OCc2ccccc2)cc1 (configuration not stated)
IC50 [1]: 1.6 µM
IC50 [2]: 7.3 µM
IC50 [3]: > 500 µM
IC50 [4]: > 50 µM
IC50 [5]: 100 µM
IC50 [6]: > 50 µM

CN(C)CCC(=O)c1ccc(OCc2ccccc2)cc1
IC50 [1]: 46.2 µM
IC50 [2]: 1.5 µM
IC50 [3]: > 100 µM
IC50 [4]: > 100 µM
IC50 [5]: > 100 µM
IC50 [6]: > 100 µM

C=C(CN1CCCCC1)C(=O)c1ccc(OCc2ccccc2)cc1
IC50 [1]: 3.5 µM
IC50 [2]: 1.1 µM
IC50 [3]: 140 µM
IC50 [4]: > 100 µM
IC50 [5]: > 100 µM
IC50 [6]: > 100 µM

CCOC(=O)C1CCN(CCC(=O)c2ccc(OCc3ccccc3)cc2)CC1
IC50 [1]: 40.2 µM
IC50 [2]: 0.3 µM
IC50 [3]: > 500 µM
IC50 [4]: > 100 µM
IC50 [5]: > 100 µM
IC50 [6]: > 100 µM

O=C(CCN1CCOCC1)c1ccc(OCc2ccccc2)cc1
IC50 [1]: 33.9 µM
IC50 [2]: 1.5 µM
IC50 [3]: 420 µM
IC50 [4]: > 100 µM
IC50 [5]: > 100 µM
IC50 [6]: > 100 µM

CN(C)CCCC(=O)c1ccc(OCc2ccccc2)cc1
IC50 [1]: > 50 µM
IC50 [2]: > 100 µM
IC50 [5]: > 100 µM
IC50 [6]: > 100 µM

C=C(CN(C)C)C(=O)c1ccc(OS(=O)(=O)c2ccc(C(=O)O)cc2)cc1
IC50 [1]: > 50 µM
IC50 [2]: 0.23 µM
IC50 [3]: > 500 µM
IC50 [4]: > 100 µM
IC50 [5]: 100 µM
IC50 [6]: 50 µM

C=C(CN(C)C)C(=O)c1ccc(OCc2ccccc2)c(O)c1
IC50 [1]: 3.3 µM
IC50 [2]: 0.67 µM
IC50 [3]: 86 µM
IC50 [4]: 50 µM
IC50 [5]: > 100 µM
IC50 [6]: > 50 µM

C=C(CN(C)C)C(=O)c1ccc(OCc2ccccc2)cc1
IC50 [1]: 6.1 µM
IC50 [3]: 215 µM
IC50 [4]: > 100 µM
IC50 [6]: > 100 µM

C=C(CN(C)C)C(=O)c1ccc(OS(=O)(=O)c2ccc(C(=O)O)c(O)c2)cc1
IC50 [1]: > 50 µM
IC50 [3]: 140 µM

CN(C)CC(CNNC(N)=O)C(=O)c1ccc(OCc2ccccc2)cc1 (configuration not stated)
IC50 [1]: 2 µM
IC50 [2]: 3.9 µM
IC50 [3]: > 500 µM
IC50 [4]: > 100 µM
IC50 [5]: 50 µM
IC50 [6]: > 100 µM

C=C(CN1CCOCC1)C(=O)c1ccc(OCc2ccccc2)cc1
IC50 [1]: 1.8 µM
IC50 [2]: 1.1 µM
IC50 [3]: 110 µM
IC50 [4]: > 100 µM
IC50 [5]: 100 µM
IC50 [6]: > 100 µM

C=C(CN1CCNCC1)C(=O)c1ccc(OCc2ccccc2)cc1
IC50 [1]: 0.95 µM
IC50 [2]: 1.5 µM
IC50 [3]: 310 µM
IC50 [4]: > 100 µM
IC50 [5]: > 100 µM
IC50 [6]: > 100 µM
